Assay results of several laboratories.
Each line is one published result; the experiments were not run side by side.
Organism: Aspergillus niger
Read-out: microbial growth

Clc1ccccc1C(c1ccccc1)(c1ccccc1)n1ccnc1
inhibition zone (disc diffusion; 20000 µg/mL): 25 mm

Cc1ccc2nc(-c3ccc(Cl)c(Cl)c3)[nH]c2c1
MIC (ATCC16404): 32 µg/mL

Cc1ccc(C)n1-c1ccc(-c2n[nH]c(=S)[nH]2)cc1
MIC (broth dilution; ATCC6275): > 500 µg/mL

Oc1ccc(Br)cc1-c1nc2ccccc2[nH]1
MIC (ATCC16404): 512 µg/mL

Cc1cc(=O)[nH]n1C(=O)c1ccc(-n2c(C)ccc2C)cc1
MIC (broth dilution; ATCC6275): 250 µg/mL

O=C1NN=C(N=Cc2ccc(O)cc2O)C1=NNn1c(-c2ccccc2)nc2ccccc2c1=O
MIC (broth dilution): 107 µM

Cc1ccc2nc(-c3ccco3)n(Cc3ccccc3)c2c1
MIC (ATCC16404): 512 µg/mL

Cc1ccc(C)n1-c1ccc(-c2nnc(S)s2)cc1
MIC (broth dilution; ATCC6275): 125 µg/mL

CSc1ccc(-c2nc3ccc(C)cc3[nH]2)cc1
MIC (ATCC16404): 64 µg/mL

CC1=NN(CNC(=O)c2ccccn2)C(=O)C1=NNn1c(-c2ccccc2)nc2ccccc2c1=O
MIC (broth dilution): 104 µM

Cc1ccc2nc(-c3cc(Br)ccc3O)[nH]c2c1
MIC (ATCC16404): 256 µg/mL

CC1=NN(CNC(=O)c2ccccc2)C(=O)C1=NNn1c(-c2ccccc2)nc2ccccc2c1=O
MIC (broth dilution): 104 µM

Cc1ccc(C)n1-c1ccc(-c2nnc(-c3ccc(Br)cc3)[nH]2)cc1
MIC (broth dilution; ATCC6275): 4 µg/mL

O=C1NN=C(N=Cc2ccccc2)C1=NNn1c(-c2ccccc2)nc2ccccc2c1=O
MIC (broth dilution): 57.1 µM

Cc1ccc(C)n1-c1ccc(-c2nnc(-c3ccc(O)cc3)[nH]2)cc1
MIC (broth dilution; ATCC6275): 31.2 µg/mL

Clc1ccccc1C(c1ccccc1)(c1ccccc1)n1ccnc1
inhibition zone (disc diffusion; 100 µg/mL): 18 mm

O=C(O)c1cn(C2CC2)c2cc(N3CCNCC3)c(F)cc2c1=O
MIC (broth dilution): 25.5 µM
